# Results reported in ChEMBL document CHEMBL3758150, “Discovery and SAR of N-(1-((substituted piperidin-4-yl)methyl)-3-methoxypiperidin-4-yl)-2-methoxybenzamide derivatives: 5-Hydroxytryptamine receptor 4 agonist as a potent prokinetic agent” (Eur J Med Chem, 2016).
# Experiments:
# [1] = Solubility of the compound in distilled water; format: physicochemical
# Rattus norvegicus [2] = test: Induction of gastric emptying rate in Sprague-Dawley rat at 5 mg/kg, iv administered prior to feeding measured after 30 mins; format: functional, Stomach
# [3] = target: T1, 5-hydroxytryptamine receptor 4 (Homo sapiens, UniProt Q13639); test: Displacement of [3H]-GR113808 from human 5-HT4 receptor expressed in African green monkey COS7 cell membranes after 30 mins by liquid scintillation counting analysis; design: species or system COS-7
# T1 sequence (Q13639 whole entry): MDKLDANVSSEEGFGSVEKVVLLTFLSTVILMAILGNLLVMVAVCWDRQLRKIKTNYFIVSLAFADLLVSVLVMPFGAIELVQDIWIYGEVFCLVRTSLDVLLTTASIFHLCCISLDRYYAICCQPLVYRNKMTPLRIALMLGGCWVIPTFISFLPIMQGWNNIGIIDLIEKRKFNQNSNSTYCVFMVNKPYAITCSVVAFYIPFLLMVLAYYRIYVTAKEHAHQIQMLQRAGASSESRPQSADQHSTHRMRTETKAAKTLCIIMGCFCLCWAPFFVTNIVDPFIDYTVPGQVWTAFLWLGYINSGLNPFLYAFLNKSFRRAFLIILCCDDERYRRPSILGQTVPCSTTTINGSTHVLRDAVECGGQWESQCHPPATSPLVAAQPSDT
# How it was run: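 Membranes from Cos-7 cells expressing human 5-HT4: cells washed in PBS, pelleted, then resuspended in ice-cold 50 mM HEPES pH 7.4 and spun at 40,000 g for 30 min at 4 °C. Nonspecific binding was set with 10 μM 5-HT. IC50 came from linear regression of the displacement curve.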
# [4] = target: Voltage-gated inwardly rectifying potassium channel KCNH2 (Homo sapiens, UniProt Q12809); test: Inhibition of human ERG channel by fluorescence polarization assay
# Sequence of Voltage-gated inwardly rectifying potassium channel KCNH2 (Q12809 whole entry): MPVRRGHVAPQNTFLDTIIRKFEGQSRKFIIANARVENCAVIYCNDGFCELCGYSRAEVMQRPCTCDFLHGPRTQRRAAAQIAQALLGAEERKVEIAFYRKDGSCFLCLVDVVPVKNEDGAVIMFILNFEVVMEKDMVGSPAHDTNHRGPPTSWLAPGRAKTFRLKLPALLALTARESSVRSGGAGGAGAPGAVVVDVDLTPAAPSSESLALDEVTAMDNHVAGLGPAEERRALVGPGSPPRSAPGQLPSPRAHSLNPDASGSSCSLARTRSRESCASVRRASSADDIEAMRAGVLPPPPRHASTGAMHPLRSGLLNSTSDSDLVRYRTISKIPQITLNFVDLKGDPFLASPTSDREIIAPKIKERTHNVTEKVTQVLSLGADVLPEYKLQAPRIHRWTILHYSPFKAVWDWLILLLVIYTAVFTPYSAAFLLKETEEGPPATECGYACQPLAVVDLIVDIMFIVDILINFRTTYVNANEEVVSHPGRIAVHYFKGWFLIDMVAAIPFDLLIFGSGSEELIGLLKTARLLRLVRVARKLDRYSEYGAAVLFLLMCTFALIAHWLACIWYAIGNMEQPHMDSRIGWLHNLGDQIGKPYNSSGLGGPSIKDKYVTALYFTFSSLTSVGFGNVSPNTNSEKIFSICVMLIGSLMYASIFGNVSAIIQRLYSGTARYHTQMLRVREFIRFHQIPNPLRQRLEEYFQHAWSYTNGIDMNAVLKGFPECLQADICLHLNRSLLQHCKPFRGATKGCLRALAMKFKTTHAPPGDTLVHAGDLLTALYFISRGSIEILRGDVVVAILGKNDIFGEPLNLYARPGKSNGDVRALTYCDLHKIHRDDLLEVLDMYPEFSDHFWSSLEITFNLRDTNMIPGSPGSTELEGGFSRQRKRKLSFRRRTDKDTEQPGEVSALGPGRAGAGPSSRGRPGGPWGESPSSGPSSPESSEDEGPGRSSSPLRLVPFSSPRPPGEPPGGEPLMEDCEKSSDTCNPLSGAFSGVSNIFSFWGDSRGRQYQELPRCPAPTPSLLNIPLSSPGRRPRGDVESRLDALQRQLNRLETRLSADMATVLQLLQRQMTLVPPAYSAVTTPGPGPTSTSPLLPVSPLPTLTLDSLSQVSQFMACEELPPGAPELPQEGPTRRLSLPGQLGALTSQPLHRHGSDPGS
# Rattus norvegicus [5] = test: Induction of gastric emptying rate in Sprague-Dawley rat at 5 mg/kg, iv administered prior to feeding along with cisplatin injection measured after 40 mins; format: functional, Stomach
# How it was run: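 Male Sprague-Dawley rats (220–250 g) were fasted 18 h with water available. A 2 mL semisolid meal was given 30 min after drug, together with cisplatin 5 mg/kg i.v. Gastric emptying was determined 40 min later from stomach weights versus 0-time controls: [1 − test/control] × 100.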
# Rattus norvegicus [6] = test: AUCinfinity in rat at 5 mg/kg, po; format: ADME, organism-based; design: dose 5 mg/kg, time infinity, route oral; details: in vivo
# Rattus norvegicus [7] = test: Induction of gastric emptying rate in Sprague-Dawley rat at 0.1 mg/kg, po administered prior to feeding measured after 30 mins; format: functional, Stomach
# How it was run: (§1)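 Male Sprague-Dawley rats (220–250 g) were fasted 18 h with free water. A 2 mL semisolid meal was gavaged 50 min after drug, and rats were killed 30 min later. Stomach plus contents were weighed. Gastric emptying (%) = [1 − test stomach weight/0-time control stomach weight] × 100.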
# [8] = Tmax in rat at 5 mg/kg, po; format: ADME, organism-based; details: in vivo
# [9] = Cmax in rat at 5 mg/kg, po; format: ADME, organism-based; design: dose 5 mg/kg, route oral; details: in vivo
# [10] = target: 5-hydroxytryptamine receptor 4 (Rattus norvegicus, UniProt Q62758); test: Agonist activity at 5-HT4 receptor in rat esophageal thoracic muscularis mucosae assessed as carbachol-induced contraction
# Sequence of 5-hydroxytryptamine receptor 4 (Rattus norvegicus, UniProt Q62758) (Q62758 whole entry): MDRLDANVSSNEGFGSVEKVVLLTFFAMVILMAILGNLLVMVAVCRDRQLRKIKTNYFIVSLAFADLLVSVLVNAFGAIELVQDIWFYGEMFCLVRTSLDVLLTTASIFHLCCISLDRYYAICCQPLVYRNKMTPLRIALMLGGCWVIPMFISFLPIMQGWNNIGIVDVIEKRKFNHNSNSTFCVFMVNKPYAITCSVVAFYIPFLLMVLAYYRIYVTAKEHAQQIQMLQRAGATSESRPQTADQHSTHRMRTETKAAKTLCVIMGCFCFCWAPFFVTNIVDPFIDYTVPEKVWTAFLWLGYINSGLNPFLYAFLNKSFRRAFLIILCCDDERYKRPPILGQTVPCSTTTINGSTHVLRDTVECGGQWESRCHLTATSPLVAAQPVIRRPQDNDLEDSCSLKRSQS
# How it was run: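 The distal 1.2 cm of rat esophagus was equilibrated 60 min in Krebs–Henseleit, washed every 15 min, with isometric force recording. Tissue was precontracted with 3 μM carbachol, then given a cumulative relaxation curve to 5-HT. After a wash and 60 min recovery it was recontracted and a test-compound curve run. Potency is relative to 5-HT in the same preparation.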
# [11] = Half life in rat at 5 mg/kg, po; format: ADME, organism-based; details: in vivo
# Rattus norvegicus [12] = test: Induction of gastric emptying rate in Sprague-Dawley rat at 0.5 mg/kg, po administered prior to feeding measured after 30 mins; format: functional, Stomach; how it was run: as §1
# [13] = target: Somatostatin receptor type 2 (Homo sapiens) (UniProt P30874); details: 1 to 2 uM
# [14] = target: Muscarinic acetylcholine receptor M2 (Homo sapiens) (UniProt P08172); details: 1 to 2 uM
# [15] = target: Substance-K receptor (Homo sapiens) (UniProt P21452); details: 1 to 2 uM
# [16] = target: D(2) dopamine receptor (Homo sapiens) (UniProt P14416); details: 1 to 2 uM
# Sequence of D(2) dopamine receptor (Homo sapiens) (P14416 whole entry): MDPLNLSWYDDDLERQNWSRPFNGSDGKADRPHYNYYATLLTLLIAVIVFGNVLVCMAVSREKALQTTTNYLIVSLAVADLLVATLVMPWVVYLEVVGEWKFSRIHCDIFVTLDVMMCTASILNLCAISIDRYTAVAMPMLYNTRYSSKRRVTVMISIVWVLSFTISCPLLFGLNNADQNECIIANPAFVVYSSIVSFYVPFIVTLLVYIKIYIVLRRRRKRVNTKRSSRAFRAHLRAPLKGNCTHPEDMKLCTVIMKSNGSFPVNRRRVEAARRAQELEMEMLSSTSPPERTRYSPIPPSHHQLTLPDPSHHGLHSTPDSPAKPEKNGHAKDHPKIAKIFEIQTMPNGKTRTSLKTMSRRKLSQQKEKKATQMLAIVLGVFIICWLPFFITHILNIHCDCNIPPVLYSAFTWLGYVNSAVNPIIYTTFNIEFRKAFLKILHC
# [17] = target: D(3) dopamine receptor (Homo sapiens) (UniProt P35462); details: 1 to 2 uM
# [18] = target: Adrenergic receptor alpha-2 (Homo sapiens) (UniProt P08913+P18825+P18089); details: 1 to 2 uM
# [19] = target: T1, 5-hydroxytryptamine receptor 4; details: 1 to 2 uM
# [20] = target: Beta-1 adrenergic receptor (Homo sapiens) (UniProt P08588); details: 1 to 2 uM
# Sequence of Beta-1 adrenergic receptor (Homo sapiens) (P08588 whole entry, looked up): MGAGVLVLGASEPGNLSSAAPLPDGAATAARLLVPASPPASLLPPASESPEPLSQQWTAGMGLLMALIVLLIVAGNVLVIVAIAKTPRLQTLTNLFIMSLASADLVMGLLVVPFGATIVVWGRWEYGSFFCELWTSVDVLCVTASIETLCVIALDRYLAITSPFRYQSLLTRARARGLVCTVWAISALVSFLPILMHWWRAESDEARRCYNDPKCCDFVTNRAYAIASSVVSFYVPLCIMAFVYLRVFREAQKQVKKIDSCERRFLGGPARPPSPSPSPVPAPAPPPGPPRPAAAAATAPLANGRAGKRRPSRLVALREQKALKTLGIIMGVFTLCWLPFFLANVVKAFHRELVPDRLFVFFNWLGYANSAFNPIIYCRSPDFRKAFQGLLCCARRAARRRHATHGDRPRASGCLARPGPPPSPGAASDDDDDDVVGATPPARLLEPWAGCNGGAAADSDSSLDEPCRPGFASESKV
# [21] = target: 5-hydroxytryptamine receptor 1A (Homo sapiens) (UniProt P08908); details: 1 to 2 uM
# [22] = target: Kappa-type opioid receptor (Homo sapiens) (UniProt P41145); details: 1 to 2 uM
# [23] = target: Motilin receptor (Homo sapiens) (UniProt O43193); details: 1 to 2 uM
# [24] = target: Substance-P receptor (Homo sapiens) (UniProt P25103); details: 1 to 2 uM
# [25] = target: Cholecystokinin receptor type A (Homo sapiens) (UniProt P32238); details: 1 to 2 uM
# Sequence of Cholecystokinin receptor type A (Homo sapiens) (P32238 whole entry): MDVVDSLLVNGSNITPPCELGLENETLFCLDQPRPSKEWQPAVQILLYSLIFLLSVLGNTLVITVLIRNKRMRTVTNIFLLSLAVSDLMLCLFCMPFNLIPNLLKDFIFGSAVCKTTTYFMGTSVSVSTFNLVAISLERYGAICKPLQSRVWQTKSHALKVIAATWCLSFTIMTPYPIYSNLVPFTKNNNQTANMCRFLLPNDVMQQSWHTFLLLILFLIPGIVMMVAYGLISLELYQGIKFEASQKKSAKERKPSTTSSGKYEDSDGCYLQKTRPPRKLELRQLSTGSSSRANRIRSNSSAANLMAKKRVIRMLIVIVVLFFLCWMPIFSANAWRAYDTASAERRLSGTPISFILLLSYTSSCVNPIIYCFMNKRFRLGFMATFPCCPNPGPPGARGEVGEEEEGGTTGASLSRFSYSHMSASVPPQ
# [26] = target: 5-hydroxytryptamine receptor 3A (Homo sapiens) (UniProt P46098); details: 1 to 2 uM
# Sequence of 5-hydroxytryptamine receptor 3A (Homo sapiens) (P46098 whole entry): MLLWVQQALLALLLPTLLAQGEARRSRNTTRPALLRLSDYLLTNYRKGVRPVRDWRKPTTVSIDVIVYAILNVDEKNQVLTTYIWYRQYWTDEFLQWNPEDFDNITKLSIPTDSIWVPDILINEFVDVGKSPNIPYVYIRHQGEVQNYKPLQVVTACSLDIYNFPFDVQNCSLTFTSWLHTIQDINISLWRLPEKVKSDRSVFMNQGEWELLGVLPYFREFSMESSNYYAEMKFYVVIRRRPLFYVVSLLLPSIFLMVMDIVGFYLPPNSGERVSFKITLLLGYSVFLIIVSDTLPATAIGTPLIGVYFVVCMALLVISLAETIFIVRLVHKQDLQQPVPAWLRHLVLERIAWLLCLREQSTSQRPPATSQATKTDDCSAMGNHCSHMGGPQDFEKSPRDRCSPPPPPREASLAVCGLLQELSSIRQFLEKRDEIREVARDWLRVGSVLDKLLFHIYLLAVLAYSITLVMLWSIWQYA
# [27] = target: 5-hydroxytryptamine receptor 2A (Homo sapiens) (UniProt P28223); details: 1 to 2 uM
# Sequence of 5-hydroxytryptamine receptor 2A (Homo sapiens) (P28223 whole entry): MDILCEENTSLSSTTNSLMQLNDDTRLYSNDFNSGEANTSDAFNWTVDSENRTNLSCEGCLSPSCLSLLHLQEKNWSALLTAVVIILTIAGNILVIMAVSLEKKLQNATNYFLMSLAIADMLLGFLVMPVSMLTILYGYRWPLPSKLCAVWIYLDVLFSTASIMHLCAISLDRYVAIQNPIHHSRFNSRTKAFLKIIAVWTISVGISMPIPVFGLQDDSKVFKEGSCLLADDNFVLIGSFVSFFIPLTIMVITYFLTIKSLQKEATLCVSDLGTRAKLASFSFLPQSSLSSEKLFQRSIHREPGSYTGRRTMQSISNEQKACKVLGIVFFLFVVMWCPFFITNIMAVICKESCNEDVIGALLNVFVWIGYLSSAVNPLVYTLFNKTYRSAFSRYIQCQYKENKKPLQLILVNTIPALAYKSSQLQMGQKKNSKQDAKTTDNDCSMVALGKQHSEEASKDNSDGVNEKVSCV
# [28] = target: D(2) dopamine receptor (Homo sapiens) (UniProt P14416); details: 1 to 2 uM; remark: listed apart in the source
# [29] = target: Adrenergic receptor alpha-1 (Homo sapiens) (UniProt P35348+P25100+P35368); details: 1 to 2 uM
# [30] = target: 5-hydroxytryptamine receptor 2B (Homo sapiens) (UniProt P41595); details: 1 to 2 uM
# [31] = target: 5-hydroxytryptamine receptor 1B (Homo sapiens) (UniProt P28222); details: 1 to 2 uM
# [32] = target: Muscarinic acetylcholine receptor M3 (Homo sapiens) (UniProt P20309); details: 1 to 2 uM
# Sequence of Muscarinic acetylcholine receptor M3 (Homo sapiens) (P20309 whole entry, looked up): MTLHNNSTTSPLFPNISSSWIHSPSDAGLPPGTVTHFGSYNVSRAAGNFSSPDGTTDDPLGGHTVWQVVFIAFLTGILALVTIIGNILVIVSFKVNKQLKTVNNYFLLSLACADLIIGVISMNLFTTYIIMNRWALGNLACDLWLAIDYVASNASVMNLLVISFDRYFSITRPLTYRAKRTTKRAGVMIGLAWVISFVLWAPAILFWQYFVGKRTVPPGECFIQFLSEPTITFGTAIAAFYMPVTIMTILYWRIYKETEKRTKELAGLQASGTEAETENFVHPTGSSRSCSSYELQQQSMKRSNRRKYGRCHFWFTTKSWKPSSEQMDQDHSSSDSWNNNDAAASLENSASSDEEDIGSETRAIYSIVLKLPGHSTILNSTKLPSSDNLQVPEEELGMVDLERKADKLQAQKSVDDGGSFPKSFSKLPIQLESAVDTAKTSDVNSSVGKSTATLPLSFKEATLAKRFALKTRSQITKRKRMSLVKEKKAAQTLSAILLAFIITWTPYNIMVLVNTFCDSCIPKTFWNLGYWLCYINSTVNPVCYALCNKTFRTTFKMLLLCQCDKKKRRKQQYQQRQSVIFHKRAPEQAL
# [33] = target: Mu-type opioid receptor (Homo sapiens) (UniProt P35372); details: 1 to 2 uM
smiles,measurement,setting,value
COc1cc(N)c(Cl)cc1C(=O)N[C@H]1CCN(CC2CCN(C(=O)C(C)C)CC2)C[C@H]1OC.CS(=O)(=O)O,solubility,[1],> 10 mg/mL
COc1cc(N)c(Cl)cc1C(=O)N[C@@H]1CCN(CC2CCN(C(=O)C(C)C)CC2)C[C@@H]1OC,Activity,Rattus norvegicus [2],61.7%
same,IC50,[3],68 nM
COc1cc(N)c(Cl)cc1C(=O)N[C@H]1CCN(CC2CCN(C(=O)C(C)C)CC2)C[C@H]1OC.O=C(O)C(O)C(O)C(=O)O,solubility,[1],> 30 mg/mL
CCOC(=O)N1CCC(CN2CC[C@H](NC(=O)c3cc(Cl)c(N)cc3OC)[C@H](OC)C2)CC1,Activity,Rattus norvegicus [2],55.9%
same,IC50,[3],377 nM
COc1cc(N)c(Cl)cc1C(=O)N[C@H]1CCN(CCCn2ncnn2)C[C@H]1OC,IC50,[4],> 10000 nM
same,IC50,[3],1120 nM
Br.COc1cc(N)c(Cl)cc1C(=O)N[C@H]1CCN(CC2CCN(C(=O)C(C)C)CC2)C[C@H]1OC,solubility,[1],< 5 mg/mL
COc1cc(N)c(Cl)cc1C(=O)N[C@H]1CCN(CC2CCN(C(=O)C(C)C)CC2)C[C@H]1OC.O=C(O)/C=C\C(=O)O,solubility,[1],> 10 mg/mL
COc1cc(N)c(Cl)cc1C(=O)N[C@H]1CCN(CC2CCN(C(=O)C(C)C)CC2)C[C@H]1OC.O=C(O)CC(O)(CC(=O)O)C(=O)O,solubility,[1],> 30 mg/mL
COc1cc(N)c(Cl)cc1C(=O)N[C@H]1CCN(CC2CCN(C(=O)C(C)C)CC2)C[C@H]1OC.Cl,solubility,[1],> 15 mg/mL
COc1cc(N)c(Cl)cc1C(=O)N[C@H]1CCN(CC2CCN(C(=O)C(C)C)CC2)C[C@H]1OC,Activity,Rattus norvegicus [2],56.5%
same,IC50,[3],> 10000 nM
COc1cc(N)c(Cl)cc1C(=O)N[C@H]1CCN(CC2CCN(C(=O)C(C)C)CC2)C[C@H]1OC (racemic) [listing 1 of 2 here],Activity,Rattus norvegicus [5],58.6%
same,AUC,Rattus norvegicus [6],483 ng·h/mL
same,Activity,Rattus norvegicus [7],46.2%
same,Tmax,[8],15 min
same,Activity,Rattus norvegicus [2],59.1%
same,Cmax,[9],572 ng/mL
same,EC50,[10],45.7 nM
same,half-life,[11],58.8 min
same,IC50,[3],134 nM
same,Activity,Rattus norvegicus [12],46.9%
COc1cc(N)c(Cl)cc1C(=O)N[C@H]1CCN(CC2CCN(C(=O)C(C)C)CC2)C[C@H]1OC (racemic) [listing 2 of 2 here],inhibition,[13],50%
same,inhibition,[14],50%
same,inhibition,[15],50%
same,inhibition,[16],50%
same,inhibition,[17],50%
same,inhibition,[18],50%
same,inhibition,[19],50%
same,inhibition,[20],50%
same,inhibition,[21],50%
same,inhibition,[22],50%
same,inhibition,[23],50%
same,inhibition,[24],50%
same,inhibition,[25],50%
same,inhibition,[26],50%
same,inhibition,[27],50%
same,inhibition,[28],50%
same,inhibition,[29],50%
same,inhibition,[30],50%
same,inhibition,[31],50%
same,inhibition,[32],50%
same,inhibition,[33],50%
COc1cc(N)c(Cl)cc1C(=O)N[C@H]1CCN(CCCn2ccnc2)C[C@H]1OC (relative stereo),EC50,[10],251 nM
same,IC50,[3],1160 nM
CCC(=S)N1CCC(CN2CC[C@H](NC(=O)c3cc(Cl)c(N)cc3OC)[C@H](OC)C2)CC1 (relative stereo),Activity,Rattus norvegicus [2],61%
same,IC50,[3],593 nM
COc1cc(N)c(Cl)cc1C(=O)N[C@H]1CCN(CCC(=O)N2CCOCC2)C[C@H]1OC (relative stereo),IC50,[3],954 nM
COc1cc(N)c(Cl)cc1C(=O)N[C@H]1CCN(CC2CCN(C(=O)CC(C)C)CC2)C[C@H]1OC (relative stereo),Activity,Rattus norvegicus [2],54.3%
COc1cc(N)c(Cl)cc1C(=O)N[C@H]1CCN(CCC(=O)N2CCCC2)C[C@H]1OC (relative stereo),IC50,[3],920 nM
CCCOC(=O)N1CCC(CN2CC[C@H](NC(=O)c3cc(Cl)c(N)cc3OC)[C@H](OC)C2)CC1 (relative stereo),Activity,Rattus norvegicus [2],57.7%
same,IC50,[3],134 nM
COc1cc(N)c(Cl)cc1C(=O)N[C@H]1CCN(CC2CCN(C(=S)C(C)C)CC2)C[C@H]1OC (relative stereo),Activity,Rattus norvegicus [2],67.3%
same,IC50,[3],155 nM
COc1cc(N)c(Cl)cc1C(=O)N[C@H]1CCN(CCn2cccc2)C[C@H]1OC (relative stereo),IC50,[3],5760 nM
COc1cc(N)c(Cl)cc1C(=O)N[C@H]1CCN(CCCn2cccc2)C[C@H]1OC (relative stereo),EC50,[10],676 nM
same,IC50,[3],648 nM
COc1cc(N)c(Cl)cc1C(=O)N[C@H]1CCN(CCC(=O)N2CCCCC2)C[C@H]1OC (relative stereo),EC50,[10],1050 nM
same,IC50,[3],560 nM
COc1cc(N)c(Cl)cc1C(=O)N[C@H]1CCN(CC2CCN(C(=O)NC(C)C)CC2)C[C@H]1OC (relative stereo),Activity,Rattus norvegicus [2],59.9%
same,IC50,[3],73 nM
CCC(=O)N1CCC(CN2CC[C@H](NC(=O)c3cc(Cl)c(N)cc3OC)[C@H](OC)C2)CC1 (relative stereo),Activity,Rattus norvegicus [2],57.8%
same,EC50,[10],380 nM
same,IC50,[3],329 nM
CCC(=O)N1CCCC(CN2CC[C@H](NC(=O)c3cc(Cl)c(N)cc3OC)[C@H](OC)C2)C1 (relative stereo),EC50,[10],1550 nM
same,IC50,[3],493 nM
COc1cc(N)c(Cl)cc1C(=O)N[C@H]1CCN(CC2CCN(C(C)=O)CC2)C[C@H]1OC (relative stereo),Activity,Rattus norvegicus [2],39.5%
same,IC50,[3],592 nM
CCCC(=O)N1CCC(CN2CC[C@H](NC(=O)c3cc(Cl)c(N)cc3OC)[C@H](OC)C2)CC1 (relative stereo),Activity,Rattus norvegicus [2],48.6%
same,IC50,[3],178 nM
COc1cc(N)c(Cl)cc1C(=O)N[C@H]1CCN(CCCn2cncn2)C[C@H]1OC (relative stereo),IC50,[4],7710 nM
same,EC50,[10],708 nM
same,IC50,[3],1270 nM
COc1cc(N)c(Cl)cc1C(=O)N[C@H]1CCN(CC2CCN(C(=O)N(C)C)CC2)C[C@H]1OC (relative stereo),Activity,Rattus norvegicus [2],46%
same,IC50,[3],52 nM
CCC(=O)N1CCC(CCN2CC[C@H](NC(=O)c3cc(Cl)c(N)cc3OC)[C@H](OC)C2)CC1 (relative stereo),IC50,[3],805 nM
COc1cc(N)c(Cl)cc1C(=O)N[C@H]1CCN(CCC(=O)N2CCC(Cc3ccccc3)CC2)C[C@H]1OC (relative stereo),EC50,[10],6030 nM
same,IC50,[3],66 nM
COc1cc(N)c(Cl)cc1C(=O)N[C@H]1CCN(CC2CCN(C(=O)C(C)(C)C)CC2)C[C@H]1OC (relative stereo),Activity,Rattus norvegicus [5],56.6%
same,AUC,Rattus norvegicus [6],263 ng·h/mL
same,Tmax,[8],15 min
same,Activity,Rattus norvegicus [2],56.4%
same,Cmax,[9],345 ng/mL
same,EC50,[10],100 nM
same,half-life,[11],46.2 min
same,IC50,[3],118 nM
COC(=O)N1CCC(CN2CC[C@H](NC(=O)c3cc(Cl)c(N)cc3OC)[C@H](OC)C2)CC1 (relative stereo),Activity,Rattus norvegicus [2],56.2%
same,IC50,[3],190 nM
COc1cc(N)c(Cl)cc1C(=O)N[C@H]1CCN(CCCOc2ccc(F)cc2)C[C@H]1OC (relative stereo) [REL-CISAPRIDE],Activity,Rattus norvegicus [5],57.2%
same,AUC,Rattus norvegicus [6],142 ng·h/mL
same,Tmax,[8],15 min
same,Activity,Rattus norvegicus [2],57.1%
same,Cmax,[9],104 ng/mL
same,half-life,[11],88.8 min
